Laboratory results reported in ChEMBL document CHEMBL1128478, “Structure-activity relationships of the potent combined endothelin-A/endothelin-B receptor antagonist Ac-DDip16-Leu-Asp-Ile-Ile-Trp21: development of endothelin-B receptor selective antagonists” (J Med Chem, 1995).
Where a name gives a salt, the structure may show the parent alone. Numbered stars: 1 amine (or outer) side, 2 acyl side, 3 side chain; on linkers, the order of the positions; unused ones are H or OH. Square brackets hold non-standard residues; d marks the D form. Peptide text beside a SMILES is read from it. * marks the point of attachment. X4 = Cc1c(C)c(C)c(C[C@@H](N[*:1])C(=O)[*:2])c(C)c1C; X2 = Cc1c(C)c(C)c(C[C@H](N[*:1])C(=O)[*:2])c(C)c1C; Diphenylacetyl = O=C(C(c1ccccc1)c1ccccc1)*; dDip = N[C@@H](C(=O)O)C(c1ccccc1)c1ccccc1; Dip = N[C@H](C(=O)O)C(c1ccccc1)c1ccccc1; Cyclohexanecarbonyl = O=C(C1CCCCC1)*; NHcHex = C1CCC(N*)CC1; CO = O=C([*:1])[*:2]; Piv = CC(C)(C)C(=O)*; Propionyl = CCC(=O)*; Tfa = O=C(C(F)(F)F)*; Bz = O=C(c1ccccc1)*; Ms = CS(=O)(=O)*

Columns and labels:
[1] = target: T1, Endothelin receptor type B (Rattus norvegicus, UniProt P21451); test: Inhibition of SRTX-6c stimulated arachidonic acid release in CHO cells expressing rat ET- B receptors
T1 sequence (P21451 whole entry): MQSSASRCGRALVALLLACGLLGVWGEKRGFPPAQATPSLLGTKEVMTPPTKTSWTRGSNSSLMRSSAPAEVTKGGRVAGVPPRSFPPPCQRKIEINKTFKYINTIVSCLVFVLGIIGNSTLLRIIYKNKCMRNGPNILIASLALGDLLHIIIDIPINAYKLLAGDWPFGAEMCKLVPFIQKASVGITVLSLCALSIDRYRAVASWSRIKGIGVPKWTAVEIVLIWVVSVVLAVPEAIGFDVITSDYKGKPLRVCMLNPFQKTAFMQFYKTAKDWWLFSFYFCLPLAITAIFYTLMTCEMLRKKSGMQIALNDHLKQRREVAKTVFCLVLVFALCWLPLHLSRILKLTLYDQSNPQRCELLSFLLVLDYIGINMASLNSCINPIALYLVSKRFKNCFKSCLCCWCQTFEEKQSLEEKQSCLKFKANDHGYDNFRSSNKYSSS

[2] = Relative affinities against endothelin A receptor (rabbit) and endothelin B receptor (rat); design: reference not given here
[3] = target: T1, Endothelin receptor type B; test: Binding affinity against endothelin B receptor rat cerebellar membranes.
[4] = target: T2, Endothelin receptor type B (Homo sapiens, UniProt P24530); test: Binding affinity measured in CHO cells stably transfected with the human endothelin B receptor; type: cell-based
T2 sequence (P24530 whole entry): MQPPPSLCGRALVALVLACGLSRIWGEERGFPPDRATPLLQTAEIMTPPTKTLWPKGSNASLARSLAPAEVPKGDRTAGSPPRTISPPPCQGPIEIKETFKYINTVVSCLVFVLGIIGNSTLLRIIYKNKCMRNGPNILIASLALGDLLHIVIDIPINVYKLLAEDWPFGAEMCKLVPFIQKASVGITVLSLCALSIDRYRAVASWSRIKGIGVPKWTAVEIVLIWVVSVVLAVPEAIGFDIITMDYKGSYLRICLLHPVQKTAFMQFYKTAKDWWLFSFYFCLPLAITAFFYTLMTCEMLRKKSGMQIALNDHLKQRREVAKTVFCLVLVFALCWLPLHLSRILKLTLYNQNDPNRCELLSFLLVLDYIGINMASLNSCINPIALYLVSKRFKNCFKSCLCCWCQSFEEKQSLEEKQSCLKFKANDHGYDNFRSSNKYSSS
In short: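 Membranes come from confluent CHO-K1 clones stably expressing human ETB, grown in DME/F12 with 10% FCS and G418 0.5 mg/mL. Specific binding fitted by nonlinear least squares. Triplicate points per IC50.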

[5] = Relative affinities for rat endothelin B receptor and human endothelin B receptor; design: reference not given here
[6] = target: T1, Endothelin receptor type B; test: Inhibition of SRTX-6c stimulated arachidonic acid release in CHO cells expressing recombinant rat ET- B receptors

SMILES	IC50 [1] [nM]	Ratio [2]	IC50 [3] [nM]	IC50 [4] [nM]	Ratio [5]	IC50 [6] [nM]
CC[C@H](C)[C@H](NC(=O)[C@H](CC(=O)O)NC(=O)[C@H](CC(C)C)NC(=O)[C@@H](NC(=O)C(C)(C)C)C(c1ccccc1)c1ccccc1)C(=O)N[C@H](C(=O)N[C@@H](Cc1c[nH]c2ccccc12)C(=O)O)[C@@H](C)CC (Piv-[Dip]LDIIW-OH)	890	25	400	–	–	–
CC[C@H](C)[C@H](NC(=O)[C@H](CC(=O)O)NC(=O)[C@H](CC(C)C)NC(=O)[C@@H](NC(=O)C1CCCCC1)C(c1ccccc1)c1ccccc1)C(=O)N[C@H](C(=O)N[C@@H](Cc1c[nH]c2ccccc12)C(=O)O)[C@@H](C)CC (Cyclohexanecarbonyl-[Dip]LDIIW-OH)	560	17.8	350	–	–	–
CC[C@H](C)[C@H](NC(=O)[C@H](CC(=O)O)NC(=O)[C@H](CC(C)C)NC(=O)[C@H](N)C(c1ccccc1)c1ccccc1)C(=O)N[C@H](C(=O)N[C@@H](Cc1c[nH]c2ccccc12)C(=O)O)[C@@H](C)CC (H-[dDip]LDIIW-OH)	9200	–	–	–	–	–
CC[C@H](C)[C@H](NC(=O)[C@H](CC(=O)O)NC(=O)[C@H](CC(C)C)NC(=O)[C@@H](NS(C)(=O)=O)C(c1ccccc1)c1ccccc1)C(=O)N[C@H](C(=O)N[C@@H](Cc1c[nH]c2ccccc12)C(=O)O)[C@@H](C)CC (Ms-[Dip]LDIIW-OH)	–	2.1	260	–	–	1300
CC[C@H](C)[C@H](NC(=O)[C@H](CC(=O)O)NC(=O)[C@H](CC(C)C)NC(=O)[C@@H](NC(=O)C(c1ccccc1)c1ccccc1)C(c1ccccc1)c1ccccc1)C(=O)N[C@H](C(=O)N[C@@H](Cc1c[nH]c2ccccc12)C(=O)O)[C@@H](C)CC (Diphenylacetyl-[Dip]LDIIW-OH)	9300	2	1300	–	–	–
CC[C@H](C)[C@H](NC(=O)[C@H](CC(=O)O)NC(=O)[C@H](CCCNC(=N)N)NC(=O)[C@@H](NC(C)=O)C(c1ccccc1)c1ccccc1)C(=O)N[C@H](C(=O)N[C@@H](Cc1c[nH]c2ccccc12)C(=O)O)[C@@H](C)CC	–	–	–	–	59	–
CC[C@H](C)[C@H](NC(=O)[C@H](CC(=O)O)NC(=O)[C@H](CC(C)C)NC(=O)[C@@H](NC(=O)C(F)(F)F)C(c1ccccc1)c1ccccc1)C(=O)N[C@H](C(=O)N[C@@H](Cc1c[nH]c2ccccc12)C(=O)O)[C@@H](C)CC (Tfa-[Dip]LDIIW-OH)	290	0.42	600	–	–	–
CC[C@H](C)[C@H](NC(=O)[C@H](CCCCN)NC(=O)[C@H](CC(C)C)NC(=O)C(NC(C)=O)C(c1ccccc1)c1ccccc1)C(=O)N[C@H](C(=O)N[C@@H](Cc1c[nH]c2ccccc12)C(=O)O)[C@@H](C)CC (single isomer, unassigned)	–	–	–	> 10000	–	–
CC[C@H](C)[C@H](NC(=O)[C@H](CC(=O)O)NC(=O)[C@H](CC(C)C)NC(=O)[C@@H](Cc1c(C)c(C)c(C)c(C)c1C)NC(C)=O)C(=O)N[C@H](C(=O)N[C@@H](Cc1c[nH]c2ccccc12)C(=O)O)[C@@H](C)CC (Ac-[X4]LDIIW-OH)	–	–	2400	–	–	–
CC[C@H](C)[C@H](NC(=O)[C@H](CC(=O)O)NC(=O)[C@H](CC(C)C)NC(=O)[C@@H](N)Cc1c(C)c(C)c(C)c(C)c1C)C(=O)N[C@H](C(=O)N[C@@H](Cc1c[nH]c2ccccc12)C(=O)O)[C@@H](C)CC (H-[X2]LDIIW-OH)	–	–	> 10000	–	–	–
CCC(=O)N[C@H](C(=O)N[C@@H](CC(C)C)C(=O)N[C@@H](CC(=O)O)C(=O)N[C@H](C(=O)N[C@H](C(=O)N[C@@H](Cc1c[nH]c2ccccc12)C(=O)O)[C@@H](C)CC)[C@@H](C)CC)C(c1ccccc1)c1ccccc1 (Propionyl-[Dip]LDIIW-OH)	220	3.8	260	–	–	–

Further compounds by falling IC50 [3], results first:

IC50 [1] [nM]	Ratio [2]	IC50 [3] [nM]	IC50 [4] [nM]	Ratio [5]	IC50 [6] [nM]	SMILES
20	6.1	140	–	–	–	CC[C@H](C)[C@H](NC(=O)[C@H](CC(=O)O)NC(=O)[C@H](CC(C)C)NC(=O)[C@@H](NC(=O)NC)C(c1ccccc1)c1ccccc1)C(=O)N[C@H](C(=O)N[C@@H](Cc1c[nH]c2ccccc12)C(=O)O)[C@@H](C)CC ({NHMe-CO}-[Dip]LDIIW-OH)
210	29.4	68	–	–	–	CC[C@H](C)[C@H](NC(=O)[C@H](CC(=O)O)NC(=O)[C@H](CC(C)C)NC(=O)[C@@H](NC(=O)NC1CCCCC1)C(c1ccccc1)c1ccccc1)C(=O)N[C@H](C(=O)N[C@@H](Cc1c[nH]c2ccccc12)C(=O)O)[C@@H](C)CC ({NHcHex-CO}-[Dip]LDIIW-OH)
–	–	60	> 1600	17	–	CC[C@H](C)[C@H](NC(=O)[C@H](Cc1ccccc1)NC(=O)[C@H](CC(C)C)NC(=O)[C@@H](NC(C)=O)C(c1ccccc1)c1ccccc1)C(=O)N[C@H](C(=O)N[C@@H](Cc1c[nH]c2ccccc12)C(=O)O)[C@@H](C)CC (Ac-[Dip]LFIIW-OH)
–	–	56	900	16	–	CC[C@H](C)[C@H](NC(=O)[C@H](Cc1ccccc1)NC(=O)[C@H](CC(=O)O)NC(=O)[C@H](CC(C)C)NC(=O)[C@@H](NC(C)=O)C(c1ccccc1)c1ccccc1)C(=O)N[C@@H](Cc1c[nH]c2ccccc12)C(=O)O (Ac-[Dip]LDFIW-OH)
290	210	30	4400	147	–	CC[C@H](C)[C@H](NC(=O)[C@H](CC(=O)O)NC(=O)[C@H](CC(C)C)NC(=O)[C@@H](NC(=O)c1ccccc1)C(c1ccccc1)c1ccccc1)C(=O)N[C@H](C(=O)N[C@@H](Cc1c[nH]c2ccccc12)C(=O)O)[C@@H](C)CC (Bz-[Dip]LDIIW-OH)
–	–	19	1800	95	–	CC[C@H](C)[C@H](NC(=O)[C@H](CCC(=O)O)NC(=O)[C@H](CC(C)C)NC(=O)[C@@H](NC(C)=O)C(c1ccccc1)c1ccccc1)C(=O)N[C@H](C(=O)N[C@@H](Cc1c[nH]c2ccccc12)C(=O)O)[C@@H](C)CC (Ac-[Dip]LEIIW-OH)
–	–	10	590	–	–	CC[C@H](C)[C@H](NC(=O)[C@H](CC(=O)O)NC(=O)[C@H](CCCNC(=N)N)NC(=O)[C@H](NC(C)=O)C(c1ccccc1)c1ccccc1)C(=O)N[C@H](C(=O)N[C@@H](Cc1c[nH]c2ccccc12)C(=O)O)[C@@H](C)CC
